# Screening results (PubChem BioAssay)
# Sampled rows, rich in hits. Any-hit rate of the full collection: about 2.7%.
# ARFGAP1 inhibitor = inhibitors of rat ARFGAP1 GAP activity, primary screen, biochemical, fluorescence polarization, GDP tracer | ADP-ribosylation factor GTPase-activating protein 1 (Rattus norvegicus), Q62848 | Arfgap1-stimulated ARF1 GTP hydrolysis, GDP FP detection | inhibition, % at 16.5 µM | hit rate 0.26% among 360,000;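 active = inhibition above a per-plate limit, mean inhibition of low control wells plus 3 SD, cut at about 25% in these data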;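 note: 0% = DMSO wells with enzyme and 100% = wells lacking Arfgap1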
# Target sequence (Q62848 1-136 limits assumed): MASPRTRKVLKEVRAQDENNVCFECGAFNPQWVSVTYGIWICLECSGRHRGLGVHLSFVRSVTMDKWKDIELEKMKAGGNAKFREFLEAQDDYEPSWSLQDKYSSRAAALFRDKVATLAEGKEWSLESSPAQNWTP
#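 Material: rat Arfgap1 catalytic domain, aa 1-136; also added: human ARF1(Δ1-17)-GTP substrate; compound dosing: one concentration, 16.5 µM, DMSO 1.26%; incubation: GTP hydrolysis reaction 2 h at 25 °C; measured by: Tracer-displacement fluorescence polarization with EDTA stop, 620/688 nm; evaluation: % inhibition from polarization; repeats: one replicate per compound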
# ASAP1 inh = inhibitors of human ASAP1 ArfGAP activity, primary screen, biochemical, fluorescence polarization; ASAP1-stimulated ARF1 GTP hydrolysis, GDP FP detection; inhibition, % at 16.5 µM; hit rate 0.19% among 360,000; AID 624377, 2012; in the data active = inhibition above about 25%;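 note: 0% = vehicle with enzyme and substrate and 100% = no enzyme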
# PAFAH2 inh = PAFAH2 enzyme inhibitors, primary screen, biochemical, fluorescence polarization, human; recombinant PAFAH2, FP-rhodamine activity probe; inhibition, % at 3.39 µM; hit rate 0.99% among 340,000; Platelet-activating factor acetylhydrolase 2, cytoplasmic (Homo sapiens), Q99487; AID 492956, 2010;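 active = inhibition above the mean over all tested compounds plus 3 SD, cut at about 30% in these data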;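 note: inhibitors block probe labeling of enzyme so polarization drops; 0% = enzyme with DMSO and 100% = wells lacking PAFAH2 protein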
# PAFAH1B3 inh = PAFAH1B3 enzyme inhibitors, primary screen, biochemical, fluorescence polarization, human; Platelet-activating factor acetylhydrolase IB subunit alpha1 (Homo sapiens), Q15102; recombinant PAFAH1B3, FP-rhodamine probe; inhibition, % at 3.39 µM; hit rate 0.28% among 340,000; AID 492972, 2010;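 active = inhibition above the screen-wide average of all tested compounds plus 3 SD, cut at about 25% in these data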;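 note: 0% = enzyme with DMSO only and 100% = wells lacking PAFAH1B3 protein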
# Target sequence (Q15102 whole entry, looked up): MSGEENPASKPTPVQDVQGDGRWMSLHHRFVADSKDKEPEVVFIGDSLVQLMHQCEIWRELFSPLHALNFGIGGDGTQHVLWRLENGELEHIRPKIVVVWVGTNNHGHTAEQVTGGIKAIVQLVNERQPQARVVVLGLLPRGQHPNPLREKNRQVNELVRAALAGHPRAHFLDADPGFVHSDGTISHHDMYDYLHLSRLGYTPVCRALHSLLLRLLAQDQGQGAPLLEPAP
# pPAFAH inh = pPAFAH enzyme inhibitors, primary screen, biochemical, fluorescence polarization, human; Platelet-activating factor acetylhydrolase (Homo sapiens), Q13093; recombinant pPAFAH, FP-rhodamine probe fluorescence polarization; inhibition, % at 3.39 µM; hit rate 1.5% among 330,000;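 active = inhibition above the mean inhibition across the screen plus 3 SD, cut at about 25% in these data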;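 note: inhibitors block binding of the rhodamine activity-based probe so polarization drops; 0% = enzyme with DMSO and 100% = wells lacking pPAFAH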
# PAFAH1B2 inh = PAFAH1B2 enzyme inhibitors, primary screen, biochemical, fluorescence polarization, human | recombinant PAFAH1B2, FP-rhodamine activity probe | Platelet-activating factor acetylhydrolase IB subunit alpha2 (Homo sapiens), P68402 | inhibition, % at 3.39 µM | hit rate 1.2% among 340,000 | AID 492953, 2010;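 active = inhibition above the mean of all tested compounds plus 3 SD, cut at about 24% in these data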;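 note: 0% = enzyme with DMSO and 100% = wells lacking PAFAH1B2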
# Target sequence (P68402 whole entry, looked up): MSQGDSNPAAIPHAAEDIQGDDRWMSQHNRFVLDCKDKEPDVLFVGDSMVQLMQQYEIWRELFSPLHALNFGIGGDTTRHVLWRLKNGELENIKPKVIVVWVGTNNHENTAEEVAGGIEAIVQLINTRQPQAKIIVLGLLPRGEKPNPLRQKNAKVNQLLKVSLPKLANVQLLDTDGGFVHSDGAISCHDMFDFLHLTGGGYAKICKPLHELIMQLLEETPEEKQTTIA
# PAFAH2 FP conf = PAFAH2 enzyme inhibitors, confirmation, biochemical, fluorescence polarization, human | shares compounds with PAFAH2 inh | AID 493030, 2011 | recombinant PAFAH2, FP-rhodamine activity probe | hit rate 65% among 2,300 | inhibition, % at 3.39 µM;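 active = mean inhibition over three repeats above a set limit taken from the earlier primary screen, cut at about 30% in these data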;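 note: inhibitor blocks binding of rhodamine activity probe so polarization falls; 0% = enzyme with DMSO and 100% = wells lacking PAFAH2 protein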
# * hit, by the source's call; nt = no result shown.
SMILES,ARFGAP1 inhibitor,ASAP1 inh,PAFAH2 inh,PAFAH1B3 inh,pPAFAH inh,PAFAH1B2 inh,PAFAH2 FP conf
CCOc1ccc(C(=O)OCC(=O)Nc2ccc3c(c2)OCCO3)cc1OC,12,-1,74*,-3,0,8,83*
CN(CCO)c1nc(N)c2c(N)nc3c(c2c1C#N)CC(=O)N3Cc1cccs1,-10,-10,6,10,16,8,nt
Cc1cc(C(=O)N/N=C/c2c3ccccc3cc3ccccc23)n[nH]1,2,11,7,12,8,6,nt
CC(C)c1[nH]nc2c1C(c1cccc(C(F)(F)F)c1)NC2=O (stereo not drawn),-15,2,nt,nt,nt,nt,nt
CC1=NOC(=O)/C1=C\c1ccc(-c2ccc(Cl)c(C(=O)O)c2)o1,3,-18,49*,19,nt,5,33*
CC(NC(=O)COC(=O)/C=C/c1cccc(F)c1)c1ccccc1 (stereo not drawn),6,-11,46*,0,6,9,34*
Cc1cc(=O)oc2c3c(cc(OCC(=O)NCCC(=O)O)c12)OC(C)(C)CC3,1,11,-2,0,nt,-2,nt
O=C(Cc1cn(Cc2ccccc2)c2ccccc12)Nc1ccc(Nc2cccnc2)c(Br)c1,14,3,nt,nt,nt,nt,nt
N/C(Cc1ccc([N+](=O)[O-])cc1)=N\OC(=O)Cc1ccccc1,5,3,9,-5,6,6,nt
Cc1nnc(SCC2=C(C(=O)O)N3C(=O)C(NC(=O)Cc4ccccc4)C3SC2)s1 (stereo not drawn),1,-9,79*,3,17,2,65*
Cc1ccccc1Nc1nc(NCc2ccco2)c2ccccc2n1,2,-2,6,-1,-2,0,nt
COCc1[nH]nc2c1C(c1ccccc1)NC2=O (stereo not drawn),-2,5,nt,nt,nt,nt,nt
C=CCNC(=O)/C(C#N)=C/c1ccccc1Cl,5,-23,4,-4,-5,-4,nt
CN1CCCCC(NC(=O)c2c(F)cccc2F)C1=O (stereo not drawn),10,0,nt,nt,nt,nt,nt
O=C(COC(=O)c1ccc2c(c1)OCO2)NCc1ccc(Cl)cc1,-6,-2,44*,4,3,10,40*
Cc1cc(C)cc(NC(=O)Nc2ccc3c(c2)N(C)C(=O)CS3)c1,-10,0,-10,7,13,-4,nt
O=C(COC(=O)Cn1cc(C(F)(F)F)ccc1=O)Nc1ccccc1,14,-1,68*,0,0,1,60*
CCN(CC)S(=O)(=O)c1ccc(/C=C/C(=O)OCC(=O)NCc2cccs2)cc1,-18,1,93*,3,21,-2,80*
O=C(NCc1ccccc1)c1ccc2nccnc2c1,-1,10,3,18,4,7,nt
O=C(COC(=O)C1CC1)Nc1ccc(N=Nc2ccccc2)cc1,6,4,85*,4,10,3,78*
COc1ccc(-c2ccc(C(=O)NCc3cccs3)c3occc23)c(C)c1,7,-1,nt,nt,nt,nt,nt
C[C@H](CO)N1C[C@H](C)[C@@H](CN(C)C(=O)Nc2cccc(F)c2)OCc2cn(nn2)CCCC1=O,-2,-12,nt,nt,nt,nt,nt
COCCN1Cc2cc(C(=O)OC)c3c(c2C1=O)c1ccccc1n3S(=O)(=O)c1ccc(OC)cc1,-1,4,nt,nt,nt,nt,nt
O=C(COC(=O)/C=C/c1ccccc1)NCc1cccs1,18,-3,61*,4,6,4,47*
C[C@@H]1CN([C@@H](C)CO)C(=O)c2cc(Br)cnc2O[C@H]1CN(C)C(=O)C1CC1,14,-7,nt,nt,nt,nt,nt
SMILES,ARFGAP1 inhibitor,ASAP1 inh,PAFAH2 inh,PAFAH1B3 inh,pPAFAH inh,PAFAH1B2 inh,PAFAH2 FP conf
Cc1ccc(-n2c(Cc3cccn3C)nnc2SCC(N)=O)cc1,7,8,-14,2,23,4,nt
Cc1cc(Br)c(NC(=O)COC(=O)C2CCCCC2)c(Br)c1,-9,-7,33*,-3,7,-1,32*
CN(C)C(=O)C[C@H]1C[C@@H]2c3cc(NC(=O)NC4CCCC4)ccc3O[C@@H]2[C@@H](CO)O1,-9,9,nt,nt,nt,nt,nt
CN1OC[C@@H]2CN(C(=S)Nc3cc(C(F)(F)F)cc(C(F)(F)F)c3)[C@H](c3ccccc3Br)C[C@@H]21,10,12,nt,nt,nt,nt,nt
O=C(COC(=O)c1ccc(CSc2ccc(Cl)cc2)cc1)Nc1ccccc1,9,-9,34*,3,15,8,16
O=C(Nc1ccc(S(=O)(=O)Nc2ncccn2)cc1)c1ccccc1NS(=O)(=O)c1ccc(Cl)cc1,19,0,50*,3,5,3,50*
CN(C)S(=O)(=O)c1ccc(Cl)c(NC(=O)COC(=O)/C=C/c2ccc(S(=O)(=O)N3CCOCC3)cc2)c1,-3,5,31*,5,-1,-1,26
CCOC(=O)Nc1nc(-c2ccccc2)c(C(=O)c2ccccc2)s1,5,1,41*,10,4,11,42*
Cc1ccc(C(=O)c2sc(Nc3ccccc3)c(C#N)c2N)cc1,-15,-6,7,-3,24,6,nt
Nc1c(C(=O)NC2CCCC2)c2nc3ccccc3nc2n1/N=C/c1ccco1,nt,nt,1,10,6,0,nt
COc1ccc(NC(=O)COC(=O)c2ccccc2SCC(=O)N2CCCC2)cc1,-9,4,61*,1,6,0,62*
CC(C)NC(=S)N/N=C/c1cc(Br)ccc1O,2,3,32*,6,14,8,32*
Cc1cc(C(=O)OCC(=O)NC2CCC(C)CC2)c(C)o1 (stereo not drawn),-6,-1,71*,4,2,4,69*
Cc1ccc(C)c(S(=O)(=O)/N=C2\C=C(NS(=O)(=O)c3ccccc3)C(=O)c3ccccc32)c1,5,-13,17,25,17,6,nt
CC(C)(C)OC(=O)N[C@@H](C(=O)OC(C)(C)C)c1ccc(Br)cc1,-9,10,-10,13,1,5,nt
O=C(COC(=O)c1ccc2ncsc2c1)Nc1ncc(Cl)cc1Cl,8,7,31*,-4,-1,2,25
CC(C)CC1NC(=O)N(CC(=O)N(C)C2CCCCC2)C1=O (stereo not drawn),6,-5,-3,8,3,10,nt
